Most compounds without a hit are left out; they make up all but 2% or so of the library.
DAGLB inhibitor – DAGLB lipase inhibitors, primary screen, biochemical, fluorescence, HTS | HEK293T DAGLB membrane lysate, EnzChek fluorogenic substrate | inhibition, % at 5.17 µM | hit rate 0.059% among 340,000 | AID 504411, 2011; in the data active means inhibition above about 34%;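 further: 0% = enzyme with vehicle and 100% = wells lacking enzyme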
Target sequence (Q8NCG7 whole entry, looked up): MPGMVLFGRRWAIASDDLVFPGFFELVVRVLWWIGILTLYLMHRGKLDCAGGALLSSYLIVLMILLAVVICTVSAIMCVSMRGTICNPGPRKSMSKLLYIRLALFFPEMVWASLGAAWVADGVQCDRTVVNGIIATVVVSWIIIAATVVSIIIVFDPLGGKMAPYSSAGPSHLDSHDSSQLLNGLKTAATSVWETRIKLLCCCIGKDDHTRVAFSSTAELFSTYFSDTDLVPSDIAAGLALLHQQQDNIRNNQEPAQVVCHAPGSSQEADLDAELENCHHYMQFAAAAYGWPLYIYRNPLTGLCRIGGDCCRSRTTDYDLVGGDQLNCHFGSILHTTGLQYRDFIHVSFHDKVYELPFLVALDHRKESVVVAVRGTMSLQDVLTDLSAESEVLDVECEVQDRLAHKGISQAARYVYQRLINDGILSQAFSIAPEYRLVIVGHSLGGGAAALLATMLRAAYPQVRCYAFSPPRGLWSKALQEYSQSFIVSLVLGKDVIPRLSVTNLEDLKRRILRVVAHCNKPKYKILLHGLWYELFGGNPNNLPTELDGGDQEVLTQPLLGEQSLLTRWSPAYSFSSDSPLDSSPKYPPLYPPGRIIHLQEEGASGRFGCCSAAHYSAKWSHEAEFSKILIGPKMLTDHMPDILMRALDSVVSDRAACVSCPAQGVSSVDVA
Exocytosis inh – LAMP-1 surface exposure blockers, TALL-104 cells – cell-based, flow cytometry, MLPCN library, primary screen; TALL-104 LAMP-1 surface exposure; cells stimulated with thapsigargin and PMA; inhibition, % at 10 µM; hit rate 0.66% among 360,000;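 active means inhibition above about 55%, limit read from the data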
VLA-4 inh – inhibition in human VLA-4 binding assay, primary screen, VLA-4 allosteric modulator project, MLPCN library, flow cytometry, VLA-4 expressing cells; Integrin alpha-4 (Homo sapiens), P13612; ligand binding flow cytometry; hit rate 0.2% among 330,000; inhibition, % (about 7 µM as worked out from the volumes in the protocol); in the data active means inhibition above about 50%
ABCB6 inh MLPCN – ABCB6 transporter inhibitors, primary screen, K562-ABCB6 cells, flow cytometry, MLPCN library. ATP-binding cassette sub-family B member 6 (Homo sapiens), Q9NP58. K562-ABCB6 porphyrin accumulation, 1 h; active compounds read low. fluorescence ratio to DMSO, % at 10 µM. hit rate 0.19% among 360,000;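 active means fluorescence ratio to DMSO below 75%, the collection mean minus 3 SD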;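 further: signal is porphyrin accumulated inside mitochondria; 100% equals median channel fluorescence of DMSO control wells; lower ratio means ABCB6 inhibition with less porphyrin fluorescence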
MT1-MMP act inh – blockers of MT1-MMP proenzyme processing, primary screen, HT1080 RFP-PRO-GFP cells, GFP/RFP fluorescence | Matrix metalloproteinase-14 (Homo sapiens), P50281 | GFP/RFP ratio change, % at 20 µM | hit rate 0.061% among 360,000 | GFP/RFP ratio fluorescence, overnight; percent of plate control window, DMSO zero;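 active means GFP/RFP ratio change of at least 30% with cell ATP level not reduced by more than half and red fluorescence within 50% of control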
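Read-out: GFP/RFP fluorescence ratio; Test system: RFP-PRO-GFP reporter HT1080 cells; Compound dosing: single-point 20 µM compound, 1% DMSO; Times: overnight compound exposure at 37 °C.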
FGF22 binding – binders of human FGF22 protein, primary screen, FGF22 synaptogenesis inhibitor project, biophysical, thermal shift, single point; Fibroblast growth factor 22 (Homo sapiens), Q9HCT0; recombinant FGF22 thermal shift, SYPRO orange fluorescence; percent of sucrose octasulfate shift, DMSO zero; activity (Tm shift, normalised), % at 9.99 µM; hit rate 1.5% among 340,000;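 active means mean Tm shift, scaled 0 neutral to 100 positive control, at about 1.3% or above, every replicate too, limit read from the data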
VLA-4 mod pick – retest of VLA-4 allosteric modulators, confirmation, cell-based, cherry-picked plates, U937, HUTS-21 LIBS antibody; shares compounds with VLA-4 inh; U937 cells, HUTS-21 LIBS mAb binding, flow cytometry; LDV ligand present at threefold Kd; inhibition, % at 6.7 µM; hit rate 2% among 1,300; in the data active means inhibition above about 40%;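 further: 0% = ligand without compound and 100% = no ligand background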
Active calls of the source: *; / = no result given.

SMILES	DAGLB inhibitor	Exocytosis inh	VLA-4 inh	ABCB6 inh MLPCN	MT1-MMP act inh	FGF22 binding	VLA-4 mod pick
Clc1cc(CSc2ccccc2)nc(-c2ccccc2)n1	-9.3	-6.3	94.2*	104.0	1.3	/	5.4
COc1ccc2c3c(n(C)c2c1)[C@@H](CO)N(C(C)=O)CC31CN(Cc2ccccc2OC)C1	/	/	/	/	/	-0.1	/
Cc1ccc(C)c(N(CC(=O)N2CCCCCC2)S(C)(=O)=O)c1	-1.3	-2.2	-1.5	99.0	1.9	-0.1	/
Cc1ccc(-n2c(CSc3nc(C)cc(C)n3)nnc2SCC(=O)N2CCCC2)cc1	-0.9	2.2	50.0*	96.0	0.7	/	-4.1
C[C@@H]1CN([C@@H](C)CO)C(=O)CCCn2cc(nn2)CO[C@@H]1CN(C)C(=O)Nc1ccc2c(c1)OCO2	/	/	/	/	/	-0.3	/
CC1=C(C(=O)Nc2ccc(F)cc2)C(c2cccc(C)c2)n2nc(CCCO)nc2N1 (stereo not given)	0.9	0.8	51.3*	104.0	0.8	0.2	-3.9
COc1cccc(-n2nnc3c(=O)n(CC(=O)OCc4ccccc4)cnc32)c1	-2.0	-0.9	-1.1	90.0	4.3	/	/
CC(C)c1cn(CC[C@@H]2CC[C@@H](NC(=O)c3cccc(F)c3)[C@H](CO)O2)nn1	/	/	/	/	/	-0.1	/
C[C@]12CCC(=O)C=C1CC[C@@H]1[C@@H]2[C@@H](O)C[C@@]2(C)[C@H]1CC[C@]2(O)C(=O)CO	1.9	1.4	28.8	100.0	-2.2	-0.1	-0.9
COc1cccc(CN(C(=O)Cc2c[nH]c3ccccc23)C(C(=O)NC2CCCCC2)c2ccc(C)o2)c1 (stereo not given)	-7.0	14.3	48.4	91.0	-18.9	0.2	-123.8
CC(=O)Nc1ccc(N2C(=O)CC(N3CC(C)OC(C)C3)C2=O)cc1 (stereo not given)	2.2	-4.8	5.3	86.0	0.9	/	9.0
Nc1ccc(S(=O)(=O)c2ccccc2)nc1	-1.8	-1.0	43.6	101.0	0.8	-0.1	-10.2
O=C(Oc1ccc(F)cc1C(=O)/C=C/c1cccs1)c1cccc([N+](=O)[O-])c1	1.8	5.1	49.7*	92.0	-0.5	/	40.6*
COc1ccc(NC(=O)c2ccccc2NC(=O)c2ccccc2C(=O)O)c(OC)c1	-2.4	-5.8	12.8	98.0	-2.8	-0.4	/
C[C@]12C=CC(=O)C=C1CC[C@@H]1[C@@H]2[C@@H](O)C[C@@]2(C)[C@H]1CC[C@]2(O)C(=O)CO	4.0	0.5	59.1*	87.0	-2.6	-0.1	1.6
O=C(CN1CCN(S(=O)(=O)c2ccc(Cl)cc2)CC1)NCc1cccs1	1.6	0.4	2.1	103.0	-2.8	/	/
CC(C)(C)NC(=O)N1c2ccccc2Sc2ccccc21	-3.8	0.5	54.4*	92.0	8.0	-0.3	2.6
O=c1c2[nH]c3ccc(Br)cc3c2ncn1Cc1ccncc1	/	/	6.4	/	/	/	-9.5
CCN(CC1CCCO1)C(=O)CCc1nnc(CCc2ccc(OC)cc2)o1 (stereo not given)	-2.7	1.3	-7.2	97.0	0.4	0.2	/
CCCNC(=O)[C@@H]1[C@@H](CO)[C@@H]2Cn3c(ccc(C4=CCCC4)c3=O)[C@H]1N2C(C)=O	/	/	/	/	/	0.1	/
COCC(=O)Nc1ccc2c(c1)[C@@H]1C[C@H](CC(=O)NCc3cccnc3)O[C@@H](CO)[C@@H]1O2	/	/	/	/	/	0.1	/
Cc1cc(NC(=O)Nc2ccccc2F)ccc1Br	-5.1	-8.1	65.7*	97.0	-6.7	0.3	4.0

Source: PubChem BioAssay
